Measurements from ChEMBL document CHEMBL1132256, “Structure-activity relationships for substituted bis(acridine-4-carboxamides): a new class of anticancer agents” (J Med Chem, 1999).

The compounds below were run on CAKI-1 (assay: inhibitory activity against renal tumor […] cell line.). Settings: Homo sapiens.
Assay type: functional
Outline: (§1)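 Tested in the NCI human cell line panel. GI50 = drug concentration (nM) giving growth inhibition to 50% of controls; values below 10 nM were taken as 10 nM in calculations.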

Structure (SMILES)	GI50 [nM]
Cc1cccc2cc3cccc(C(=O)NCCCN(C)CCCNC(=O)c4cccc5cc6cccc(C)c6nc45)c3nc12	< 10
Cc1cc(C(=O)NCCCN(C)CCCNC(=O)c2cc(C)cc3cc4ccccc4nc23)c2nc3ccccc3cc2c1	247
Cc1ccc(C)c2nc3c(C(=O)NCCCN(C)CCCNC(=O)c4cccc5cc6c(C)ccc(C)c6nc45)cccc3cc12	< 10
COc1cccc2cc3cccc(C(=O)NCCCN(C)CCCNC(=O)c4cccc5cc6cccc(OC)c6nc45)c3nc12	1490

Each compound was assayed on SK-OV-3 (assay: inhibitory activity against ovarian carcinoma SKOV3 cell line.). Settings: Homo sapiens.
Assay type: functional
Outline: as §1

Structure (SMILES)	GI50 [nM]
Cc1cccc2cc3cccc(C(=O)NCCCN(C)CCCNC(=O)c4cccc5cc6cccc(C)c6nc45)c3nc12	87
Cc1cc(C(=O)NCCCN(C)CCCNC(=O)c2cc(C)cc3cc4ccccc4nc23)c2nc3ccccc3cc2c1	460
Cc1ccc(C)c2nc3c(C(=O)NCCCN(C)CCCNC(=O)c4cccc5cc6c(C)ccc(C)c6nc45)cccc3cc12	320
COc1cccc2cc3cccc(C(=O)NCCCN(C)CCCNC(=O)c4cccc5cc6cccc(OC)c6nc45)c3nc12	12000

The compounds below were run on Jurkat (assay: Ratio of inhibitory activity against doxorubicin resistant jurkat cells to inhibitory activity against wild type human jurkat cells). Settings: not given.
Assay type: functional
Outline: (§2)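 Wild-type Jurkat (JLC) and its amsacrine-resistant (JLA) or doxorubicin-resistant (JLD) sublines each seeded at 3.75 × 10^3 cells/well, 4 days with drug, sulforhodamine read-out. IC50 (nM) for 50% of control cell number; ratio = resistant-line IC50 divided by JLC IC50. Duplicate assays, CV ca. 25%.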

Structure (SMILES)	Ratio
Cc1cccc2cc3cccc(C(=O)NCCCN(C)CCCNC(=O)c4cccc5cc6cccc(C)c6nc45)c3nc12	0.7
Cc1cc(C(=O)NCCCN(C)CCCNC(=O)c2cc(C)cc3cc4ccccc4nc23)c2nc3ccccc3cc2c1	1.1
Cc1ccc(C)c2nc3c(C(=O)NCCCN(C)CCCNC(=O)c4cccc5cc6c(C)ccc(C)c6nc45)cccc3cc12	0.7
COc1cccc2cc3cccc(C(=O)NCCCN(C)CCCNC(=O)c4cccc5cc6cccc(OC)c6nc45)c3nc12	0.8

Each compound was assayed on MCF7 (assay: inhibitory activity against multi drug resistant MCF cell line.). Settings: Homo sapiens, in the assay text read “MCF7 cell line” for “multi drug resistant MCF cell line”.
Assay type: functional
Outline: as §1

Structure (SMILES)	GI50 [nM]
Cc1cccc2cc3cccc(C(=O)NCCCN(C)CCCNC(=O)c4cccc5cc6cccc(C)c6nc45)c3nc12	< 10
Cc1cc(C(=O)NCCCN(C)CCCNC(=O)c2cc(C)cc3cc4ccccc4nc23)c2nc3ccccc3cc2c1	546
Cc1ccc(C)c2nc3c(C(=O)NCCCN(C)CCCNC(=O)c4cccc5cc6c(C)ccc(C)c6nc45)cccc3cc12	< 10
COc1cccc2cc3cccc(C(=O)NCCCN(C)CCCNC(=O)c4cccc5cc6cccc(OC)c6nc45)c3nc12	394

The compounds below were run on Lewis lung carcinoma cell line (assay: Inhibitory activity of tested against Murine Lewis lung carcinoma). Settings: Mus musculus.
Assay type: functional, cell-based
Outline: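 Lewis lung carcinoma (LLTC) cells at 10^3 cells/well, 4-day continuous drug exposure, growth read by sulforhodamine assay. IC50 (nM) = concentration giving 50% of control cell number. Duplicate independent assays, CV ca. 25%.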

Structure (SMILES)	IC50 [nM]
Cc1cccc2cc3cccc(C(=O)NCCCN(C)CCCNC(=O)c4cccc5cc6cccc(C)c6nc45)c3nc12	1.8
Cc1cc(C(=O)NCCCN(C)CCCNC(=O)c2cc(C)cc3cc4ccccc4nc23)c2nc3ccccc3cc2c1	67
Cc1ccc(C)c2nc3c(C(=O)NCCCN(C)CCCNC(=O)c4cccc5cc6c(C)ccc(C)c6nc45)cccc3cc12	3.2
COc1cccc2cc3cccc(C(=O)NCCCN(C)CCCNC(=O)c4cccc5cc6cccc(OC)c6nc45)c3nc12	170

The compounds below were run on Jurkat (assay: Concentration required to inhibit 50% growth of human Jurkat cells). Settings: not given.
Assay type: functional, cell-based
Outline: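 Jurkat leukemia (JLC) cells seeded at 3.75 × 10^3 cells/well and exposed to drug for 4 days; growth measured by sulforhodamine assay. IC50 = drug concentration (nM) reducing cell number to 50% of control cultures. Independent assays in duplicate, coefficients of variation ca. 25%.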

Structure (SMILES)	IC50 [nM]
Cc1cccc2cc3cccc(C(=O)NCCCN(C)CCCNC(=O)c4cccc5cc6cccc(C)c6nc45)c3nc12	11
Cc1cc(C(=O)NCCCN(C)CCCNC(=O)c2cc(C)cc3cc4ccccc4nc23)c2nc3ccccc3cc2c1	255
Cc1ccc(C)c2nc3c(C(=O)NCCCN(C)CCCNC(=O)c4cccc5cc6c(C)ccc(C)c6nc45)cccc3cc12	11
COc1cccc2cc3cccc(C(=O)NCCCN(C)CCCNC(=O)c4cccc5cc6cccc(OC)c6nc45)c3nc12	345

What follows are compounds tested on P388 (assay: Inhibitory activity against Murine […]). Settings: Mus musculus.
Assay type: functional, cell-based
Outline: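 Murine P388 leukemia cells seeded at 4.5 × 10^3 cells/well, cultured 3 days with drug; growth measured by [3H]TdR uptake. IC50 = drug concentration (nM) reducing cell number to 50% of controls. Independent assays in duplicate, CV ca. 25%.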

Structure (SMILES)	IC50 [nM]
Cc1cccc2cc3cccc(C(=O)NCCCN(C)CCCNC(=O)c4cccc5cc6cccc(C)c6nc45)c3nc12	23
Cc1cc(C(=O)NCCCN(C)CCCNC(=O)c2cc(C)cc3cc4ccccc4nc23)c2nc3ccccc3cc2c1	220
Cc1ccc(C)c2nc3c(C(=O)NCCCN(C)CCCNC(=O)c4cccc5cc6c(C)ccc(C)c6nc45)cccc3cc12	24
COc1cccc2cc3cccc(C(=O)NCCCN(C)CCCNC(=O)c4cccc5cc6cccc(OC)c6nc45)c3nc12	430

What follows are compounds tested on Jurkat (assay: Ratio of inhibitory activity against amsacrine resistant jurkat cells to inhibitory activity against wild type human jurkat cells). Settings: not given.
Assay type: functional
Outline: as §2

Structure (SMILES)	Ratio
Cc1cccc2cc3cccc(C(=O)NCCCN(C)CCCNC(=O)c4cccc5cc6cccc(C)c6nc45)c3nc12	0.4
Cc1cc(C(=O)NCCCN(C)CCCNC(=O)c2cc(C)cc3cc4ccccc4nc23)c2nc3ccccc3cc2c1	0.7
Cc1ccc(C)c2nc3c(C(=O)NCCCN(C)CCCNC(=O)c4cccc5cc6c(C)ccc(C)c6nc45)cccc3cc12	0.4
COc1cccc2cc3cccc(C(=O)NCCCN(C)CCCNC(=O)c4cccc5cc6cccc(OC)c6nc45)c3nc12	0.5

The compounds below were run on NCI/ADR-RES (assay: inhibitory activity against multi drug resistant NCI/ADR cell line.). Settings: Homo sapiens.
Assay type: functional
Outline: as §1

Structure (SMILES)	GI50 [nM]
Cc1cccc2cc3cccc(C(=O)NCCCN(C)CCCNC(=O)c4cccc5cc6cccc(C)c6nc45)c3nc12	116
Cc1cc(C(=O)NCCCN(C)CCCNC(=O)c2cc(C)cc3cc4ccccc4nc23)c2nc3ccccc3cc2c1	657
Cc1ccc(C)c2nc3c(C(=O)NCCCN(C)CCCNC(=O)c4cccc5cc6c(C)ccc(C)c6nc45)cccc3cc12	172
COc1cccc2cc3cccc(C(=O)NCCCN(C)CCCNC(=O)c4cccc5cc6cccc(OC)c6nc45)c3nc12	1390

The compounds below were run on HT-29 (assay: inhibitory activity against colon HT-29 cell line.). Settings: Homo sapiens.
Assay type: functional
Outline: as §1

Structure (SMILES)	GI50 [nM]
Cc1cccc2cc3cccc(C(=O)NCCCN(C)CCCNC(=O)c4cccc5cc6cccc(C)c6nc45)c3nc12	< 10
Cc1cc(C(=O)NCCCN(C)CCCNC(=O)c2cc(C)cc3cc4ccccc4nc23)c2nc3ccccc3cc2c1	265
Cc1ccc(C)c2nc3c(C(=O)NCCCN(C)CCCNC(=O)c4cccc5cc6c(C)ccc(C)c6nc45)cccc3cc12	< 10
COc1cccc2cc3cccc(C(=O)NCCCN(C)CCCNC(=O)c4cccc5cc6cccc(OC)c6nc45)c3nc12	103

The compounds below were run on HCT-116 (assay: inhibitory activity against colon HCT116 cell line.). Settings: Homo sapiens.
Assay type: functional
Outline: as §1

Structure (SMILES)	GI50 [nM]
Cc1cccc2cc3cccc(C(=O)NCCCN(C)CCCNC(=O)c4cccc5cc6cccc(C)c6nc45)c3nc12	< 10
Cc1cc(C(=O)NCCCN(C)CCCNC(=O)c2cc(C)cc3cc4ccccc4nc23)c2nc3ccccc3cc2c1	< 10
Cc1ccc(C)c2nc3c(C(=O)NCCCN(C)CCCNC(=O)c4cccc5cc6c(C)ccc(C)c6nc45)cccc3cc12	< 10
COc1cccc2cc3cccc(C(=O)NCCCN(C)CCCNC(=O)c4cccc5cc6cccc(OC)c6nc45)c3nc12	330
